Results taken from BindingDB's records for doi:10.1021/jm030916r (Uppsala University, 2004).

Legend:
[1] = biological target: T1, Thioredoxin reductase 3 (Homo sapiens, UniProt Q86VQ6); test: Inhibition of thioredoxin reductase
T1 sequence (Q86VQ6 whole entry): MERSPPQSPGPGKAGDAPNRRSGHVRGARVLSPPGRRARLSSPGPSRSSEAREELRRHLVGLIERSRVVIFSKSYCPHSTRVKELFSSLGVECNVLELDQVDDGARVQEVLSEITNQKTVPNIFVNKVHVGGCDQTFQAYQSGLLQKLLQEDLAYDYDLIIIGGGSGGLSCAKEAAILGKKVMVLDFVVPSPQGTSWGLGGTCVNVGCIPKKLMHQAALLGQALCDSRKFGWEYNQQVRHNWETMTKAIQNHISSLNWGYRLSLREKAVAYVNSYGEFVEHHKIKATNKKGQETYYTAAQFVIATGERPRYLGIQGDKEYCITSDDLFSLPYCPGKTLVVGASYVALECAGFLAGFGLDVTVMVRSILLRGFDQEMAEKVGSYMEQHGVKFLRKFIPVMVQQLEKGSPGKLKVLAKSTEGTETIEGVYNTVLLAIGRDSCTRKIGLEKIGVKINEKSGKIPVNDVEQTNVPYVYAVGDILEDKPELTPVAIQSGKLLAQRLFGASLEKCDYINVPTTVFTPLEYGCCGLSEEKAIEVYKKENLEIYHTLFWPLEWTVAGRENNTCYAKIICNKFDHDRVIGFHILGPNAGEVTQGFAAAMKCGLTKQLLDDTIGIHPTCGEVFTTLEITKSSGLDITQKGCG
Method in brief: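 TrxR-only activity in HE buffer (100 mM HEPES pH 7.2, 5 mM EDTA) with 1.0 μM TrxR, 10 mM DTNB, 1 mM NADPH and inhibitor (final). Compound and enzyme added first, reaction started with NADPH/DTNB at 37 °C. OD 412 nm read every 10 s for initial linear rates. IC50 is 50% inhibition of thionitrobenzoate formation.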

[2] = biological target: T1, Thioredoxin reductase 3; test: Inhibition of thioredoxin reductase in the presence of thioredoxinand insulin
Method in brief: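 Insulin reduction coupled to Trx/TrxR, final concentrations: 100 mM HEPES pH 7.2, 5 mM EDTA, 1 mM NADPH, 1.0 μM TrxR, 0.8 μM Trx, 2.5 mg/mL bovine insulin plus inhibitor. 30 min at 37 °C, stopped with 6 M guanidine HCl/50 mM Tris pH 8.0/10 mM DTNB, absorbance at 412 nm. IC50 for 50% inhibition of thionitrobenzoate formation.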

Question: For OCC1O[C@@H]2O[C@@H]3C(C[Te]c4ccccc4)O[C@H](O[C@@H]4C(CO)O[C@H](O[C@@H]5C(CO)O[C@H](O[C@@H]6C(CO)O[C@@H](O[C@@H]7C(CO)O[C@H](O[C@@H]8C(CO)O[C@H](O[C@H]1C(O)C2O)C(O)C8O)C(O)C7O)C(O)C6O)C(O)C5O)C(O)C4O)C(O)C3O (some centres not stated), which IC50 [1] is on record?
Answer: The IC50 was 17.8 µM.

Question: And the IC50 [2]?
Answer: The IC50 was 18 µM.
